Test results as given in ChEMBL document CHEMBL4715728, “New bifunctional antioxidant/σ1 agonist ligands: Preliminary chemico-physical and biological evaluation” (Bioorg Med Chem, 2016).
Active and inactive are the calls of the source. The calls are words filed in the database; no cut-off is given here.

Legend:
[1] = Antioxidant activity in Sprague-Dawley rat Cerebral cortex neuron assessed as total antioxidant capacity by measuring trolox equivalents at 10 uM after 24 hrs; assay type: functional
Summary of the method: (§1)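 Primary cerebral cortex neurons from rat fetuses, grown on poly-D-lysine in neurobasal medium with fetal calf serum (5% CO2, 37 °C), tested after 8 days in culture. Compounds in DMSO (0.5%) or sterile water were added and incubated 24 h at 37 °C. Cells were washed in ice-cold PBS and homogenized in 0.9% saline. Intracellular TAC (Trolox equiv.) and TOS (H2O2 equiv.) were read by kit. Ascorbic acid 10 µM (TAC) and H2O2 25 µM (TOS) served as positive controls. Four independent experiments.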

[2] = Antioxidant activity in Sprague-Dawley rat Cerebral cortex neuron assessed as total oxidative stress level by measuring H2O2 equivalents at 50 uM after 24 hrs (reference value: 2.3 +/- 0.3 umol/L); assay type: functional; summary of the method: as §1
[3] = species on record: Cavia porcellus; assay: Selectivity ratio of Ki for displacement of [3H]-DTG from sigma2 receptor in guinea pig brain membrane to Ki for displacement of [3H]-(+)-pentazocine from sigma1 receptor in guinea pig brain membrane; assay type: cell membranes
[4] = Antioxidant activity in Sprague-Dawley rat Cerebral cortex neuron assessed as total oxidative stress level by measuring H2O2 equivalents at 10 uM after 24 hrs (reference value: 2.3 +/- 0.3 umol/L); assay type: functional; summary of the method: as §1
[5] = Cytotoxicity against Sprague-Dawley rat Cerebral cortex neuron assessed as LDH activity at 1 uM incubated for 24 hrs by LDH assay (reference value: […]); assay type: tissue-based
Summary of the method: (§2)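 Primary fetal rat cortical neurons, matured 8 days on poly-D-lysine, exposed 24 h at 37 °C to compound (0.1–100 µM; DMSO 0.5% or water vehicle). LDH released into 100 µl culture medium was measured by kit as the rate of NAD+ reduction (absorbance increase at 490 nm). Positive control was mitomycin C. Four independent experiments.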

[6] = Antioxidant activity in Sprague-Dawley rat Cerebral cortex neuron assessed as total oxidative stress level by measuring H2O2 equivalents at 1 uM after 24 hrs (reference value: 2.3 +/- 0.3 umol/L); assay type: functional; summary of the method: as §1
[7] = Cytotoxicity against Sprague-Dawley rat Cerebral cortex neuron assessed as cell viability at 0.1 uM incubated for 24 hrs by MTT assay relative to control; assay type: tissue-based; details: cerebral cortex neurons, read-out: Activity
Summary of the method: (§3)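 Primary fetal rat cortical neurons, matured 8 days, treated 24 h at 37 °C with compound (0.1–100 µM; 0.5% DMSO or water vehicle). MTT 0.7 mg/ml was then added for 30 min at 37 °C, and formazan was extracted with isopropanol/formic acid (95:5) and read at 560 nm. Untreated control was set as 100% viability. Four independent experiments.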

[8] = Antioxidant activity in Sprague-Dawley rat Cerebral cortex neuron assessed as total oxidative stress level by measuring H2O2 equivalents at 100 uM after 24 hrs (reference value: 2.3 +/- 0.3 umol/L); assay type: functional; summary of the method: as §1
[9] = Cytotoxicity against Sprague-Dawley rat Cerebral cortex neuron assessed as cell viability at 10 uM incubated for 24 hrs by MTT assay relative to control; assay type: tissue-based; details: cerebral cortex neurons, read-out: Activity; summary of the method: as §3
[10] = Antioxidant activity in Sprague-Dawley rat Cerebral cortex neuron assessed as total antioxidant capacity by measuring trolox equivalents at 50 uM after 24 hrs; assay type: functional; summary of the method: as §1
[11] = Displacement of [3H]-DTG from Sigma 2 receptor in guinea pig brain membrane incubated for 120 mins in presence of sigma1 blocker (+)-SKF-10047 by liquid scintillation counting method; assay type: cell membranes, Cavia porcellus
[12] = Antioxidant activity in Sprague-Dawley rat Cerebral cortex neuron assessed as total antioxidant capacity by measuring trolox equivalents at 25 uM after 24 hrs; assay type: functional; summary of the method: as §1
[13] = Antioxidant activity in Sprague-Dawley rat Cerebral cortex neuron assessed as total antioxidant capacity by measuring trolox equivalents at 100 uM after 24 hrs; assay type: functional; summary of the method: as §1
[14] = Cytotoxicity against Sprague-Dawley rat Cerebral cortex neuron assessed as cell viability at 1 uM incubated for 24 hrs by MTT assay relative to control; assay type: tissue-based; details: cerebral cortex neurons, read-out: Activity; summary of the method: as §3
[15] = Cytotoxicity against Sprague-Dawley rat Cerebral cortex neuron assessed as LDH activity at 0.1 uM incubated for 24 hrs by LDH assay (reference value: […]); assay type: tissue-based; summary of the method: as §2
[16] = Antioxidant activity in Sprague-Dawley rat Cerebral cortex neuron assessed as total oxidative stress level by measuring H2O2 equivalents at 25 uM after 24 hrs (reference value: 2.3 +/- 0.3 umol/L); assay type: functional; summary of the method: as §1
[17] = Antioxidant activity in Sprague-Dawley rat Cerebral cortex neuron assessed as total antioxidant capacity by measuring trolox equivalents at 0.1 uM after 24 hrs; assay type: functional; summary of the method: as §1
[18] = Antioxidant activity in Sprague-Dawley rat Cerebral cortex neuron assessed as total oxidative stress level by measuring H2O2 equivalents at 0.1 uM after 24 hrs (reference value: 2.3 +/- 0.3 umol/L); assay type: functional; summary of the method: as §1
[19] = Antioxidant activity in Sprague-Dawley rat Cerebral cortex neuron assessed as total antioxidant capacity by measuring trolox equivalents at 1 uM after 24 hrs; assay type: functional; summary of the method: as §1
[20] = Cytotoxicity against rat Sprague-Dawley Cerebral cortex neuron assessed as cell viability at 50 uM incubated for 24 hrs by MTT assay relative to control; assay type: tissue-based; details: cerebral cortex neurons, read-out: Activity; summary of the method: as §3
[21] = biological target: Sigma non-opioid intracellular receptor 1 (Cavia porcellus, UniProt Q60492); assay: Displacement of [3H]-(+)-pentazocine from sigma1 receptor in guinea pig brain membrane incubated for 150 mins by liquid scintillation counting method; assay type: cell membranes
Summary of the method: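 Guinea pig brain membranes (500 µg protein) in 50 mM Tris-HCl pH 7.4 with 3 nM [3H]-(+)-pentazocine. […] Incubated 150 min at 37 °C, then filtered on PEI-soaked GF/B filters and counted by scintillation. Ki obtained by EBDA/LIGAND; three determinations.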

[22] = Cytotoxicity against Sprague-Dawley rat Cerebral cortex neuron assessed as LDH activity at 100 uM incubated for 24 hrs by LDH assay (reference value: […]); assay type: tissue-based; summary of the method: as §2
[23] = Cytotoxicity against Sprague-Dawley rat Cerebral cortex neuron assessed as cell viability at 25 uM incubated for 24 hrs by MTT assay relative to control; assay type: tissue-based; details: cerebral cortex neurons, read-out: Activity; summary of the method: as §3
[24] = Cytotoxicity against Sprague-Dawley rat Cerebral cortex neuron assessed as cell viability at 100 uM incubated for 24 hrs by MTT assay relative to control; assay type: tissue-based; details: cerebral cortex neurons, read-out: Activity; summary of the method: as §3
[25] = Cytotoxicity against Sprague-Dawley rat Cerebral cortex neuron assessed as LDH activity at 50 uM incubated for 24 hrs by LDH assay (reference value: […]); assay type: tissue-based; summary of the method: as §2
[26] = Cytotoxicity against Sprague-Dawley rat Cerebral cortex neuron assessed as LDH activity at 25 uM incubated for 24 hrs by LDH assay (reference value: […]); assay type: tissue-based; summary of the method: as §2
[27] = Cytotoxicity against Sprague-Dawley rat Cerebral cortex neuron assessed as LDH activity at 10 uM incubated for 24 hrs by LDH assay; assay type: tissue-based; summary of the method: as §2
[28] = test system: Mus musculus; assay: In vivo agonist activity at sigma 1 receptor in Swiss […] mouse assessed as modulation of morphine-induced analgesic effect by measuring tail flick latency at 1 mg/kg, ip measured after 90 mins by radiant heat tail-flick method; assay type: functional, organism-based
[29] = test system: Mus musculus; assay: In vivo agonist activity at sigma 1 receptor in Swiss […] mouse assessed as modulation of morphine-induced analgesic effect by measuring tail flick latency at 1 mg/kg, ip preincubated for 45 mins followed by morphine treatment after 90 mins by radiant heat tail-flick method; assay type: functional, organism-based; details: time 135.0 min

Sigma non-opioid intracellular receptor 1, sequence (Q60492 whole entry): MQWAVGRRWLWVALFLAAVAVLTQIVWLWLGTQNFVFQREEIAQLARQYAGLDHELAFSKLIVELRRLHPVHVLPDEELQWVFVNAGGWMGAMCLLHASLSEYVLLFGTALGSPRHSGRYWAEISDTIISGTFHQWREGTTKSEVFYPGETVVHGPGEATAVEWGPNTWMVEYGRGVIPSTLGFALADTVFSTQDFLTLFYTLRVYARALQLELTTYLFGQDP

Compound `O=C(CCCC[C@@H]1CCSS1)N1CCN(Cc2ccccc2)CC1` has a TAC [1] of 10.8 mmol/L, an Activity [2] of 0.4 µmol/L and a Ratio Ki [3] of 204. The Activity [4] was 0.4 µmol/L, the Activity [5] was 0.32 mU/ml and the Activity [6] was 0.5 µmol/L. For the same compound, the viability at 24 h, 0.1 µM [7] was 98.5%, the Activity [8] was 0.5 µmol/L and the viability at 24 h, 10 µM [9] was 96.5%. It also gave a TAC [10] of 12.8 mmol/L, a Ki [11] of 1240 nM and a TAC [12] of 13 mmol/L. The TAC [13] was 11.2 mmol/L, the viability at 24 h, 1 µM [14] was 98.7% and the Activity [15] was 0.3 mU/ml. For the same compound, the Activity [16] was 0.4 µmol/L, the TAC [17] was 10.2 mmol/L and the Activity [18] was 0.5 µmol/L. For the same compound, the TAC [19] was 10.5 mmol/L, the viability at 24 h, 50 µM [20] was 95.7% and the Ki [21] was 6.1 nM. For the same compound, the Activity [22] was 0.32 mU/ml, the viability at 24 h, 25 µM [23] was 96.6% and the viability at 24 h, 100 µM [24] was 95.8%. The Activity [25] was 0.3 mU/ml, the Activity [26] was 0.3 mU/ml and the Activity [27] was 0.32 mU/ml.

`O=C(O)CCCC[C@@H]1CCSS1` [THIOCTIC ACID] gave a TAC [1] of 10.9 mmol/L, an Activity [2] of 0.5 µmol/L and an Activity [4] of 0.4 µmol/L. The Activity [5] was 0.28 mU/ml, the Activity [6] was 0.5 µmol/L and the viability at 24 h, 0.1 µM [7] was 98.6%. For the same compound, the Activity [8] was 0.5 µmol/L, the viability at 24 h, 10 µM [9] was 98.1% and the TAC [10] was 12.1 mmol/L. It also gave a TAC [12] of 11.2 mmol/L, a TAC [13] of 13.5 mmol/L and a viability at 24 h, 1 µM [14] of 97.9%. It also gave an Activity [15] of 0.27 mU/ml, an Activity [16] of 0.4 µmol/L and a TAC [17] of 10.7 mmol/L. It also gave an Activity [18] of 0.4 µmol/L, a TAC [19] of 10.5 mmol/L and a viability at 24 h, 50 µM [20] of 96.4%. It also gave an Activity [22] of 0.29 mU/ml, a viability at 24 h, 25 µM [23] of 97.2% and a viability at 24 h, 100 µM [24] of 95.9%. For the same compound, the Activity [25] was 0.29 mU/ml, the Activity [26] was 0.27 mU/ml and the Activity [27] was 0.28 mU/ml.

Work on `O=C(CCCC[C@@H]1CCSS1)OC1CCN(Cc2ccccc2)CC1` yielded a TAC [1] of 10.9 mmol/L, an Activity [2] of 0.5 µmol/L and a Ratio Ki [3] of 106. For the same compound, the Activity [4] was 0.4 µmol/L, the Activity [5] was 0.28 mU/ml and the Activity [6] was 0.4 µmol/L. For the same compound, the viability at 24 h, 0.1 µM [7] was 100%, the Activity [8] was 0.5 µmol/L and the viability at 24 h, 10 µM [9] was 96.4%. It also gave a TAC [10] of 10.9 mmol/L, a Ki [11] of 1870 nM and a TAC [12] of 11.3 mmol/L. For the same compound, the TAC [13] was 11 mmol/L, the viability at 24 h, 1 µM [14] was 98.7% and the Activity [28] was “inactive”. For the same compound, the Activity [15] was 0.3 mU/ml, the Activity [16] was 0.5 µmol/L and the TAC [17] was 10.9 mmol/L. It also gave an Activity [18] of 0.4 µmol/L, a TAC [19] of 10.7 mmol/L and a viability at 24 h, 50 µM [20] of 97.4%. The Ki [21] was 17.7 nM, the Activity [29] was “Active” and the Activity [22] was 0.32 mU/ml. It also gave a viability at 24 h, 25 µM [23] of 96.6%, a viability at 24 h, 100 µM [24] of 96.2% and an Activity [25] of 0.34 mU/ml. For the same compound, the Activity [26] was 0.32 mU/ml and the Activity [27] was 0.3 mU/ml.

In the case of `CO[C@@]12[C@H](COC(N)=O)C3=C(C(=O)C(C)=C(N)C3=O)N1C[C@@H]1N[C@@H]12` [MITOMYCIN], the viability at 24 h, 10 µM [9] is reported as 46.1% and the Activity [27] is reported as 2.23 mU/ml.

With `O=C1O[C@H]([C@@H](O)CO)C(O)=C1O` [ASCORBIC ACID] the TAC [1] was 26.9 mmol/L.
